Experimental data as given in ChEMBL document CHEMBL2062453, “Lead optimization through VLAK protocol: new annelated pyrrolo-pyrimidine derivatives as antitumor agents” (2012).

Experiments:
Type in all cases: functional
SN12C = assay: Cytotoxicity against human SN12C cells assessed as cell growth at 10 uM after 48 hrs by SRB assay relative to control; conditions: read-out: Activity
OVCAR-5 = assay: Cytotoxicity against human OVCAR5 cells assessed as cell growth at 10 uM after 48 hrs by SRB assay relative to control; conditions: OVCAR-5, 48 h, read-out: Activity
NCI-H23 = assay: Cytotoxicity against human NCI-H23 cells assessed as cell growth at 10 uM after 48 hrs by SRB assay relative to control; conditions: NCI-H23, 48 h, read-out: Activity
MDA-MB-468 = assay: Cytotoxicity against human MDA-MB-468 cells assessed as cell growth at 10 uM after 48 hrs by SRB assay relative to control; conditions: MDA-MB-468, 48 h, read-out: Activity
T47D = assay: Cytotoxicity against human T47D cells assessed as cell growth at 10 uM after 48 hrs by SRB assay relative to control; conditions: read-out: Activity
Method in brief: (§1)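 NCI single-dose primary screen across about 60 human tumour lines. Each line was inoculated and preincubated on microtiter plates, then exposed to one concentration of agent for 48 h. Growth is reported as percent growth (G%) of treated cells versus untreated control cells.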

TK-10 = assay: Cytotoxicity against human TK10 cells assessed as cell growth at 10 uM after 48 hrs by SRB assay relative to control; conditions: TK-10, 48 h, read-out: Activity; method in brief: as §1
NCI-H226 = assay: Cytotoxicity against human NCI-H226 cells assessed as cell growth at 10 uM after 48 hrs by SRB assay relative to control; conditions: NCI-H226, 48 h, read-out: Activity
HOP-62 = assay: Cytotoxicity against human HOP62 cells assessed as cell growth at 10 uM after 48 hrs by SRB assay relative to control; conditions: HOP-62, 48 h, read-out: Activity
Method in brief: (§2)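 NCI primary screen of about 60 human tumour lines. Cells inoculated and preincubated, then a single test concentration added and cultures incubated 48 h. Result given as percent growth (G%) of treated versus untreated control cells.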

Hs-578T = assay: Cytotoxicity against human Hs578T cells assessed as cell growth at 10 uM after 48 hrs by SRB assay relative to control; conditions: read-out: Activity; method in brief: as §2
IGROV-1 = assay: Cytotoxicity against human IGROV1 cells assessed as cell growth at 10 uM after 48 hrs by SRB assay relative to control; conditions: IGROV-1, 48 h, read-out: Activity; method in brief: as §2
U-251 = assay: Cytotoxicity against human U251 cells assessed as cell growth at 10 uM after 48 hrs by SRB assay relative to control; conditions: U-251, 48 h, read-out: Activity; method in brief: as §1
HCT-15 = assay: Cytotoxicity against human HCT15 cells assessed as cell growth at 10 uM after 48 hrs by SRB assay relative to control; conditions: HCT-15, 48 h, read-out: Activity; method in brief: as §2
LOX IMVI = assay: Cytotoxicity against human LOXIMVI cells assessed as cell growth at 10 uM after 48 hrs by SRB assay relative to control; conditions: read-out: Activity; method in brief: as §2
SNB-19 = assay: Cytotoxicity against human SNB19 cells assessed as cell growth at 10 uM after 48 hrs by SRB assay relative to control; conditions: SNB-19, 48 h, read-out: Activity
UACC-62 = assay: Cytotoxicity against human UACC62 cells assessed as cell growth at 10 uM after 48 hrs by SRB assay relative to control; conditions: UACC-62, 48 h, read-out: Activity; method in brief: as §1
SK-MEL-28 = assay: Cytotoxicity against human SK-MEL-28 cells assessed as cell growth at 10 uM after 48 hrs by SRB assay relative to control; conditions: SK-MEL-28, 48 h, read-out: Activity
SK-OV-3 = assay: Cytotoxicity against human SKOV3 cells assessed as cell growth at 10 uM after 48 hrs by SRB assay relative to control; conditions: SK-OV-3, 48 h, read-out: Activity
OVCAR-4 = assay: Cytotoxicity against human OVCAR4 cells assessed as cell growth at 10 uM after 48 hrs by SRB assay relative to control; conditions: OVCAR-4, 48 h, read-out: Activity
COLO 205 = assay: Cytotoxicity against human COLO205 cells assessed as cell growth at 10 uM after 48 hrs by SRB assay relative to control; conditions: COLO 205, 48 h, read-out: Activity; method in brief: as §2
MCF7 = assay: Cytotoxicity against human MCF7 cells assessed as cell growth at 10 uM after 48 hrs by SRB assay relative to control; conditions: MCF7, 48 h, read-out: Activity; method in brief: as §2
ACHN = assay: Cytotoxicity against human ACHN cells assessed as cell growth at 10 uM after 48 hrs by SRB assay relative to control; conditions: read-out: Activity; method in brief: as §2
NCI-H460 = assay: Cytotoxicity against human NCI-H460 cells assessed as cell growth at 10 uM after 48 hrs by SRB assay relative to control; conditions: NCI-H460, 48 h, read-out: Activity
786-0 = assay: Cytotoxicity against human 786-0 cells assessed as cell growth at 10 uM after 48 hrs by SRB assay relative to control; conditions: 786-0, 48 h, read-out: Activity; method in brief: as §2
HT-29 = assay: Cytotoxicity against human HT-29 cells assessed as cell growth at 10 uM after 48 hrs by SRB assay relative to control; conditions: HT-29, 48 h, read-out: Activity; method in brief: as §2
BT-549 = assay: Cytotoxicity against human BT549 cells assessed as cell growth at 10 uM after 48 hrs by SRB assay relative to control; conditions: BT-549, 48 h, read-out: Activity; method in brief: as §2
MDA-MB-435 = assay: Cytotoxicity against human MDA-MB-435 cells assessed as cell growth at 10 uM after 48 hrs by SRB assay relative to control; conditions: MDA-MB-435, 48 h, read-out: Activity
SK-MEL-5 = assay: Cytotoxicity against human SK-MEL-5 cells assessed as cell growth at 10 uM after 48 hrs by SRB assay relative to control; conditions: SK-MEL-5, 48 h, read-out: Activity

SMILES: CCOC(=O)CCCn1c(C)c(C)c2c1N=C(SC)N1CC(=O)N=C21
- growth at 10 µM (SN12C): 110%
- growth at 10 µM (OVCAR-5): 125%
- growth at 10 µM (NCI-H23): 117%
- growth at 10 µM (MDA-MB-468): 55%
- growth at 10 µM (T47D): 95%
- growth at 10 µM (TK-10): 135%
- growth at 10 µM (NCI-H226): 113%
- growth at 10 µM (HOP-62): 112%
- growth at 10 µM (Hs-578T): 120%
- growth at 10 µM (IGROV-1): 98%
- growth at 10 µM (U-251): 105%
- growth at 10 µM (HCT-15): 108%
- growth at 10 µM (LOX IMVI): 101%
- growth at 10 µM (SNB-19): 108%
- growth at 10 µM (UACC-62): 106%
- growth at 10 µM (SK-MEL-28): 114%
- growth at 10 µM (SK-OV-3): 127%
- growth at 10 µM (OVCAR-4): 100%
- growth at 10 µM (COLO 205): 132%
- growth at 10 µM (MCF7): 96%
- growth at 10 µM (ACHN): 110%
- growth at 10 µM (NCI-H460): 110%
- growth at 10 µM (786-0): 113%
- growth at 10 µM (HT-29): 109%
- growth at 10 µM (BT-549): 119%
- growth at 10 µM (MDA-MB-435): 122%
- growth at 10 µM (SK-MEL-5): 100%

SMILES: CSC1=Nc2c(c(C)c(C)n2CCCC(=O)O)C2=NC(=O)CN12
- growth at 10 µM (SN12C): 115%
- growth at 10 µM (OVCAR-5): 117%
- growth at 10 µM (NCI-H23): 109%
- growth at 10 µM (MDA-MB-468): 97%
- growth at 10 µM (T47D): 103%
- growth at 10 µM (TK-10): 121%
- growth at 10 µM (NCI-H226): 110%
- growth at 10 µM (HOP-62): 98%
- growth at 10 µM (Hs-578T): 114%
- growth at 10 µM (IGROV-1): 101%
- growth at 10 µM (U-251): 107%
- growth at 10 µM (HCT-15): 114%
- growth at 10 µM (LOX IMVI): 93%
- growth at 10 µM (SNB-19): 107%
- growth at 10 µM (UACC-62): 111%
- growth at 10 µM (SK-MEL-28): 110%
- growth at 10 µM (SK-OV-3): 113%
- growth at 10 µM (OVCAR-4): 104%
- growth at 10 µM (COLO 205): 137%
- growth at 10 µM (MCF7): 95%
- growth at 10 µM (ACHN): 108%
- growth at 10 µM (NCI-H460): 105%
- growth at 10 µM (786-0): 109%
- growth at 10 µM (HT-29): 108%
- growth at 10 µM (BT-549): 105%
- growth at 10 µM (MDA-MB-435): 119%
- growth at 10 µM (SK-MEL-5): 101%

SMILES: CCOC(=O)CCCn1c2c(c(C)c1-c1ccccc1)C1=NC(=O)CN1C(SC)=N2
- growth at 10 µM (SN12C): 127%
- growth at 10 µM (OVCAR-5): 111%
- growth at 10 µM (NCI-H23): 110%
- growth at 10 µM (MDA-MB-468): 87%
- growth at 10 µM (T47D): 88%
- growth at 10 µM (TK-10): 123%
- growth at 10 µM (NCI-H226): 110%
- growth at 10 µM (HOP-62): 111%
- growth at 10 µM (Hs-578T): 112%
- growth at 10 µM (IGROV-1): 105%
- growth at 10 µM (U-251): 102%
- growth at 10 µM (HCT-15): 114%
- growth at 10 µM (LOX IMVI): 93%
- growth at 10 µM (SNB-19): 106%
- growth at 10 µM (UACC-62): 95%
- growth at 10 µM (SK-MEL-28): 100%
- growth at 10 µM (SK-OV-3): 123%
- growth at 10 µM (OVCAR-4): 94%
- growth at 10 µM (COLO 205): 129%
- growth at 10 µM (MCF7): 84%
- growth at 10 µM (ACHN): 112%
- growth at 10 µM (NCI-H460): 94%
- growth at 10 µM (786-0): 100%
- growth at 10 µM (HT-29): 103%
- growth at 10 µM (BT-549): 107%
- growth at 10 µM (MDA-MB-435): 111%
- growth at 10 µM (SK-MEL-5): 78%
